The nature of data set [1]: Selectivity ratio of IC50 for CYP3A4 in human liver microsomes to IC50 for CYP26A1 in human MCF7 cell microsomes. For orientation: Microsomes from liver hold many membrane-bound enzymes, among them those of drug oxidation.
Data set [2] is described as follows: Selectivity ratio of IC50 for CYP2C9 in human liver microsomes to IC50 for CYP26A1 in human MCF7 cell microsomes.
The next data set concerns the target CYP2C9 (Homo sapiens, UniProt P11712). Nature of the data set: Inhibition of CYP2C9 in human liver microsomes at 0.4 uM. It is filed as ADME, Microsome.
In a further data set the target is CYP2C19 (Homo sapiens, UniProt P33261). Nature of the data set: Inhibition of CYP2C19 in human liver microsomes at 0.4 uM. Format: ADME, Microsome.
CYP2C19, sequence (P33261 whole entry): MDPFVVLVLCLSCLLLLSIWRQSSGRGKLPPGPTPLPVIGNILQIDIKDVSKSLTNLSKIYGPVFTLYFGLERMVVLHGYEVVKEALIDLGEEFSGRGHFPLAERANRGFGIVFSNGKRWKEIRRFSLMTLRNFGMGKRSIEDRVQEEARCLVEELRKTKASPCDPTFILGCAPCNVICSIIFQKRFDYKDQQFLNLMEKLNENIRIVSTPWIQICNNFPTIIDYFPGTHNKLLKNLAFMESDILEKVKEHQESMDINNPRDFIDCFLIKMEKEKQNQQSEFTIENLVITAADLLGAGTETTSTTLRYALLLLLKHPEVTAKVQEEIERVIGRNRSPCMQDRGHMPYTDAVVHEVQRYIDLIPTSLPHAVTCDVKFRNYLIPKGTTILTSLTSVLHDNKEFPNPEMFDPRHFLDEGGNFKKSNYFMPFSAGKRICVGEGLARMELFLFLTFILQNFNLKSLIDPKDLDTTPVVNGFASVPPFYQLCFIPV
The target of another data set is T1, Cytochrome P450 26A1 (Homo sapiens, UniProt O43174).
T1 sequence (O43174 whole entry): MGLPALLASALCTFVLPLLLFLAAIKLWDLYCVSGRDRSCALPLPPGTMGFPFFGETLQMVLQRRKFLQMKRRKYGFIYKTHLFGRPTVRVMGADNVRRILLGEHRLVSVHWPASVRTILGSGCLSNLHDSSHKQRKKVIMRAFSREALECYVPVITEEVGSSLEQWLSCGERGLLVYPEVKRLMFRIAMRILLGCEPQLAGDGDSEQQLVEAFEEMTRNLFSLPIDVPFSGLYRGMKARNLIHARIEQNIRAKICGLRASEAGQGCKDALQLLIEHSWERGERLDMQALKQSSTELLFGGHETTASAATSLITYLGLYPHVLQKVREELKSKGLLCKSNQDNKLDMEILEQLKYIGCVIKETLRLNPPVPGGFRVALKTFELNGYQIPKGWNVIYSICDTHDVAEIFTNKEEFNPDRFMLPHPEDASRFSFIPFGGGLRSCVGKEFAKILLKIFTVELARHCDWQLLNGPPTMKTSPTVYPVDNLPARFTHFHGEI
Nature of the data set: Inhibition of CYP26A1 in human MCF7 cell microsomes using [3H]ATRA as substrate after 1 hr by scintillation counter analysis. Further details: species or system Microsome. In short, it runs like this: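 MCF-7 cells (RPMI 1640, 10% FCS, 2 mM L-glutamine, 37 °C, 5% CO₂) pretreated 24 h with 1 µM RA to induce CYP26; microsomes by differential centrifugation, activity normalised by cytochrome c reductase. 50 µg microsomal protein, 2 mM NADPH, 10 nM ATRA plus 0.1 µCi ³H-ATRA, pH 7.4 Tris/KCl/MgCl₂/BSA, inhibitor 1–1000 nM, 1 h 37 °C; acetonitrile quench, C18 HPLC, flow scintillation; inhibition from metabolite peak area fraction versus no-inhibitor control.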

The nature of data set [3]: Selectivity ratio of IC50 for CYP1A2 in human liver microsomes to IC50 for CYP26A1 in human MCF7 cell microsomes.
A further data set addresses T2, Cytochrome P450 1A2 (Homo sapiens, UniProt P05177).
T2 sequence (P05177 whole entry): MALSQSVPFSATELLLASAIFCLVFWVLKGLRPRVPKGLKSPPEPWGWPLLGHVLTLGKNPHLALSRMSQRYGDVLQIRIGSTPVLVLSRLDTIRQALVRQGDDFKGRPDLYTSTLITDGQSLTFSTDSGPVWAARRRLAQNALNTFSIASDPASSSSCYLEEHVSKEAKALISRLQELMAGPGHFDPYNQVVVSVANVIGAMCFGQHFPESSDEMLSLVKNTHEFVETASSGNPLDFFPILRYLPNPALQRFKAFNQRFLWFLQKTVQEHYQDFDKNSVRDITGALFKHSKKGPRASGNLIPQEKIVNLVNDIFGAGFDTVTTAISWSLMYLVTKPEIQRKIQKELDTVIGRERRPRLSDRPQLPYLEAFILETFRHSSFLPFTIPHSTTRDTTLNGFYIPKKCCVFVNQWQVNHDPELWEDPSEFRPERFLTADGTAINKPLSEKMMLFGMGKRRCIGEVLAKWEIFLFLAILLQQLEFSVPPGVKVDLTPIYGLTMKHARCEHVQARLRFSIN
Nature of the data set: Inhibition of CYP1A2 in human liver microsomes. It is filed as ADME, Microsome.

For another data set, the target named is CYP3A4 (Homo sapiens, UniProt P08684). Nature of the data set: Inhibition of CYP3A4 in human liver microsomes at 0.4 uM. Format: ADME, Microsome.
CYP3A4, sequence (P08684 whole entry): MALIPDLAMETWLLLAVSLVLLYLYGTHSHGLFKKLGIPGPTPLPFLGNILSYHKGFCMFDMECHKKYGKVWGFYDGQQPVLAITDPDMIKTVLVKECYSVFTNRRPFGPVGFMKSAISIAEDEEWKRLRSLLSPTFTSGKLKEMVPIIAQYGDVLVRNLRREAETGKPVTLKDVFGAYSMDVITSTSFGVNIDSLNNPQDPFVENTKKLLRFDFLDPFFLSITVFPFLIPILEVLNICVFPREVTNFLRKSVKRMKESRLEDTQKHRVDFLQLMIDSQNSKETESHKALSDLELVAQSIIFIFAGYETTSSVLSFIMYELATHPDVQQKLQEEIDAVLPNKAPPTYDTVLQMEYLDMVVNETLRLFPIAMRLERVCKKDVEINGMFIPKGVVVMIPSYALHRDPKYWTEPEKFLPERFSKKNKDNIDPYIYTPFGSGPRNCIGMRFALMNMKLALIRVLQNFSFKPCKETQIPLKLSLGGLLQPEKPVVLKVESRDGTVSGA
Another data set addresses T3, CYP1A2 (Homo sapiens, UniProt P05177).
T3 sequence (P05177 whole entry): T2 sequence (P05177 whole entry)
The experiment in a line: Inhibition of CYP1A2 in human liver microsomes at 0.4 uM. Format: ADME, Microsome.

In a further data set the target is Cytochrome P450 2D6 (Homo sapiens, UniProt P10635). The experiment in a line: Inhibition of CYP2D6 in human liver microsomes. It is filed as ADME, Microsome.
Cytochrome P450 2D6, sequence (P10635 whole entry): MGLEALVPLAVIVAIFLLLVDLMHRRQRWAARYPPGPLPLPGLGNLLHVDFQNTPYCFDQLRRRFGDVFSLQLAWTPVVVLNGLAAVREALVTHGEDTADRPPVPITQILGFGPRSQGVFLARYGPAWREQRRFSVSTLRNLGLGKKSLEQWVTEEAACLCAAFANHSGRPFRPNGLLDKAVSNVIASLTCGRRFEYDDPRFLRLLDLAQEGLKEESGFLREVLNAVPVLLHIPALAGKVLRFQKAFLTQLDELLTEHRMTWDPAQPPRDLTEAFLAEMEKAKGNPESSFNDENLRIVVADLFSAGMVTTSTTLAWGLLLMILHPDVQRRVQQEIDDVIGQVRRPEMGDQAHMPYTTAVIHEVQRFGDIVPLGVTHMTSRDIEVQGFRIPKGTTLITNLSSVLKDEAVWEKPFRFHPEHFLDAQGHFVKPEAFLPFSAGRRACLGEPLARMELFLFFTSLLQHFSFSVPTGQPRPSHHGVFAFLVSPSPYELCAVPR
Another data set addresses Cytochrome P450 2C19 (Homo sapiens, UniProt P33261). The experiment in a line: Inhibition of CYP2C19 in human liver microsomes. It is filed as ADME, Microsome.
Data set [4] in a line: Selectivity ratio of IC50 for CYP2D6 in human liver microsomes to IC50 for CYP26A1 in human MCF7 cell microsomes.
The next data set has as its target Cytochrome P450 3A4 (Homo sapiens, UniProt P08684). The experiment in a line: Inhibition of CYP3A4 in human liver microsomes. It is filed as ADME, Microsome.
Another data set concerns the target CYP2D6 (Homo sapiens, UniProt P10635). The experiment in a line: Inhibition of CYP2D6 in human liver microsomes at 0.4 uM. It is filed as ADME, Microsome.
The target of a further data set is Cytochrome P450 2C9 (Homo sapiens, UniProt P11712). Nature of the data set: Inhibition of CYP2C9 in human liver microsomes. Format: ADME, Microsome.
Cytochrome P450 2C9, sequence (P11712 whole entry): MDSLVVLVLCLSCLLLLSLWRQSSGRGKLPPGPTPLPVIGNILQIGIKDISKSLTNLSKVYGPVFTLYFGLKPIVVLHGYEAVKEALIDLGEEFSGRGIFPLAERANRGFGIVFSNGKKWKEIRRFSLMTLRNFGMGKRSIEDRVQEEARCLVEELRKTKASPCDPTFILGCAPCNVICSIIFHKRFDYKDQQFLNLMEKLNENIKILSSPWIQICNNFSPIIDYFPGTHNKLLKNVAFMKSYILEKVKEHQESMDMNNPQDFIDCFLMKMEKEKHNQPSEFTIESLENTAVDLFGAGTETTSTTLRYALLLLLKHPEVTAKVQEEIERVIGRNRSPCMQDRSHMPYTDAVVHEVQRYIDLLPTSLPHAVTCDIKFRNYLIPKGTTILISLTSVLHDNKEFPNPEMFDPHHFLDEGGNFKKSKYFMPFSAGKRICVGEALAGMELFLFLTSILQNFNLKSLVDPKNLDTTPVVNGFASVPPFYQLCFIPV

The inhibition is the drop in the measured response relative to a control, in per cent. A higher inhibition goes with a strong effect. As a reminder, the IC50 is the concentration at which inhibition is half-maximal. Higher therefore signals a need for much substance.

CYP2C9, sequence (P11712 whole entry): as above
CYP2D6, sequence (P10635 whole entry): as the sequence (P10635 whole entry) above
Cytochrome P450 2C19, sequence (P33261 whole entry): as the sequence (P33261 whole entry) above
Cytochrome P450 3A4, sequence (P08684 whole entry): as the sequence (P08684 whole entry) above

In the case of `COC(=O)C(C)(C)C(c1ccc(Nc2ccccc2)cc1)n1cncn1` (stereo not drawn), the “Ratio IC50” value in data set [1] is recorded as 15; in [2], above 100; in data set [3], above 100; in data set [4] it was above 100. In addition, the inhibition at 0.4 µM is 19% on CYP2C9; 19% against CYP2C19; 47% on CYP3A4; 10% at CYP1A2; 13% against CYP2D6. For the same compound, the IC50 came to 13 nM against Cytochrome P450 26A1; 8500 nM against Cytochrome P450 1A2; 1300 nM against Cytochrome P450 2D6; 4200 nM against Cytochrome P450 2C19; 200 nM against Cytochrome P450 3A4; 9100 nM on Cytochrome P450 2C9.
Compound `COC(=O)C(C)(C)C(c1ccc(Nc2ccc(C(C)=O)cc2)cc1)n1cncn1` (stereo not drawn) returned an IC50 at Cytochrome P450 26A1 of 95 nM.
In turn, `CC(C)(C(=O)O)C(c1ccc(Nc2ccccc2)cc1)n1ccnc1` (stereo not drawn) yielded an IC50 at Cytochrome P450 26A1 above 1000 nM.
The same measure, in the same setting: as for `CC(C)(C(=O)O)C(c1ccc(Nc2ccc(C(=O)O)cc2)cc1)n1cncn1` (stereo not drawn), the figure is 85 nM; as for `CNC(=O)C(C)(C)C(c1ccc(Nc2ccccc2)cc1)n1ccnc1` (stereo not drawn), 200 nM.
`CCNC(=O)C(C)(C)C(c1ccc(Nc2ccccc2)cc1)n1ccnc1` (stereo not drawn) gave an IC50 against Cytochrome P450 26A1 of 250 nM.
Consider `CNC(=O)C(C)(C)C(c1ccc(Nc2ccc(OC)cc2)cc1)n1ccnc1` (stereo not drawn), for which, at Cytochrome P450 26A1, the IC50 was above 1000 nM.
The same measure, in the same setting: then `CNC(=O)C(C)(C)C(c1ccc(Nc2ccc(Cl)cc2)cc1)n1ccnc1` (stereo not drawn), with 1000 nM; and `CNC(=O)C(C)(C)C(c1ccc(Nc2ccccc2)cc1)n1cncn1` (stereo not drawn), with 1000 nM.
`C[C@H]([C@@H](c1ccc(Nc2nc3ccccc3s2)cc1)n1cncn1)N(C)C`: the inhibition at 0.4 µM was determined as 3% at CYP2C9; 17% at CYP2C19; 83% at CYP3A4; 6% against CYP1A2; 27% against CYP2D6.
